Measured values: ChEMBL document CHEMBL4613227, “Synthesis and evaluation of the HIF-1α inhibitory activity of 3(5)-substituted-4-(quinolin-4-yl)- and 4-(2-phenylpyridin-4-yl)pyrazoles as inhibitors of ALK5” (Bioorg Med Chem Lett, 2020)
Activity calls are given as the source filed them. The calls are words filed in the database; no cut-off is given here. Where a SMILES comes first, the peptide text is derived from it. The star is where a group is joined. Cbz = O=C(OCc1ccccc1)*

Legend:
[1] = biological target: T1, Mitogen-activated protein kinase 14 (Homo sapiens, UniProt Q16539); assay: Inhibition of recombinant human p38alpha expressed in Escherichia coli assessed as residual activity at 10 uM (reference value: 100 +/- 0.1%)
Method in brief: (§1)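 Single-point kinase screen at 10 μM, in duplicate; ALK5 as human GST-fusion from baculovirus/Sf9, p38α as untagged human protein from E. coli; residual activity relative to DMSO vehicle, mean ± SD of two independent experiments.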

[2] = biological target: T2, TGF-beta receptor type-1 (Homo sapiens) (UniProt P36897); assay: Inhibition of recombinant GST-tagged human ALK5 expressed in baculovirus infected Sf9 insect cells assessed as residual activity at 10 uM; method in brief: as §1
T2 sequence (whole entry): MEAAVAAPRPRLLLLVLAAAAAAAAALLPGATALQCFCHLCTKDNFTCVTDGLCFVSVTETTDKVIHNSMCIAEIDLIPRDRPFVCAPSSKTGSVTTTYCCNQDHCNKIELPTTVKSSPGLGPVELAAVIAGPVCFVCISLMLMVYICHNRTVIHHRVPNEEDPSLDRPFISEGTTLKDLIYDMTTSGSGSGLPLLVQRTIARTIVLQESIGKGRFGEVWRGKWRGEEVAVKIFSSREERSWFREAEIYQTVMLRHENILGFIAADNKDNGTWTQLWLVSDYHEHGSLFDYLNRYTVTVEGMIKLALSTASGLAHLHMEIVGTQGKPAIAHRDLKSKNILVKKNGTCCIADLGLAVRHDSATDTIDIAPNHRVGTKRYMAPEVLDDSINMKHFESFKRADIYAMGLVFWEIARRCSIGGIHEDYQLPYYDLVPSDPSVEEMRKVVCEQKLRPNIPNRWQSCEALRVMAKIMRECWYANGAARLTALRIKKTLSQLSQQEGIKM

[3] = biological target: T1, Mitogen-activated protein kinase 14; assay: Inhibition of recombinant human p38alpha expressed in Escherichia coli
Method in brief: (§2)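 IC50 determination against ALK5 (human GST-fusion, Sf9 baculovirus) and p38α (untagged human, E. coli); values averaged from three independent experiments run in triplicate.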

[4] = biological target: T3, TGF-beta receptor type-1 (Homo sapiens, UniProt P36897); assay: Inhibition of recombinant GST-tagged human ALK5 expressed in baculovirus infected Sf9 insect cells; method in brief: as §2
T3 sequence (P36897 whole entry): T2 sequence (whole entry)

[5] = tested on: HCT-116; assay: Inhibition of TNFalpha-induced HIF1alpha expression in human HCT116 cells at 50 uM by Western blot analysis; format: functional, cell-based
Method in brief: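 HCT116 exposed to TNF 10 ng/mL for 24 h with graded concentrations; total protein blotted for HIF-1α, Topo-I reprobe as loading control.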

[6] = tested on: HCT-116; assay: Induction of apoptosis in human HCT116 cells assessed as viable cells at 50 uM after 12 hrs by Annexin-V/PI-staining based flow cytometric analysis (reference value: 95.3%); format: functional; details: HCT-116, 12 h, read-out: Activity
[7] = tested on: HCT-116; assay: Induction of apoptosis in human HCT116 cells assessed as necrotic cells at 50 uM after 12 hrs by Annexin-V/PI-staining based flow cytometric analysis (reference value: 3.5%); format: functional
[8] = tested on: HCT-116; assay: Induction of apoptosis in human HCT116 cells assessed as viable cells at 50 uM preincubated for 12 hrs followed by TNF stimulation and measured after 24 hrs by Annexin-V/PI-staining based flow cytometric analysis (reference value: 92.4%); format: functional; details: read-out: Activity
[9] = tested on: HCT-116; assay: Induction of apoptosis in human HCT116 cells assessed as early apoptotic cells at 50 uM preincubated for 12 hrs followed by TNF stimulation and measured after 24 hrs by Annexin-V/PI-staining based flow cytometric analysis (reference value: 2.8%); format: functional
[10] = tested on: HCT-116; assay: Induction of apoptosis in human HCT116 cells assessed as late apoptotic cells at 50 uM preincubated for 12 hrs followed by TNF stimulation and measured after 24 hrs by Annexin-V/PI-staining based flow cytometric analysis (reference value: 1.4%); format: functional
[11] = tested on: HCT-116; assay: Induction of apoptosis in human HCT116 cells assessed as necrotic cells at 50 uM preincubated for 12 hrs followed by TNF stimulation and measured after 24 hrs by Annexin-V/PI-staining based flow cytometric analysis (reference value: 3.6%); format: functional
[12] = tested on: HCT-116; assay: […] of HIF1alpha expression in human HCT116 cells at 10 uM after 30 mins in presence of 1% O2 by Western blot analysis; format: functional, cell-based

T1 sequence (Q16539 whole entry, the tested form may be a part): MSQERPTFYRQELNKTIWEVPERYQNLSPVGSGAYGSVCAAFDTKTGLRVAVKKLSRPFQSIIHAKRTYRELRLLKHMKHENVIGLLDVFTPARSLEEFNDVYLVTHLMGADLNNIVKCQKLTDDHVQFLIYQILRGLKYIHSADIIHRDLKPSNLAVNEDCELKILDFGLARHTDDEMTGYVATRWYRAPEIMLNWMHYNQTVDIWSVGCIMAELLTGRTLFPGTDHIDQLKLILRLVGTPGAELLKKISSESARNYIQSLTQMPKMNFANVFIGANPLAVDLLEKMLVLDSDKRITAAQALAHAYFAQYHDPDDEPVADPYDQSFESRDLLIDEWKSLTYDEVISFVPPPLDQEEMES

SMILES	Activity [1]	Activity [2]	other results
Cc1cccc(-c2c(-c3ccnc(-c4ccccc4)c3)cnn2CC(=O)Nc2ccccc2)n1	66%	100%	–
Cc1cccc(-c2nn(CC(=S)Nc3ccccc3F)cc2-c2ccnc(-c3ccccc3)c2)n1	4%	11%	IC50 [3]: 487 nM; IC50 [4]: 2050 nM
Cc1cccc(-c2nn(CC(=O)Nc3ccccc3)cc2-c2ccnc(-c3ccccc3)c2)n1	11%	12%	–
Cc1cccc(-c2nn(CC(=S)Nc3ccccc3)cc2-c2ccnc(-c3ccccc3)c2)n1	10%	11%	IC50 [3]: 536 nM; IC50 [4]: 1690 nM
Cc1cccc(-c2c(-c3ccnc(-c4ccccc4)c3)cnn2CC(=O)Nc2cccc(C#N)c2)n1	135%	105%	–
Cc1cccc(-c2c(-c3ccnc4ccccc34)cnn2CC(=O)Nc2ccccc2)n1	24%	71%	–
Cc1cccc(-c2nn(CC(=O)Nc3cccc(C#N)c3)cc2-c2ccnc(-c3ccccc3)c2)n1	24%	18%	–
Cc1cccc(-c2c(-c3ccnc(-c4ccccc4)c3)cnn2CC(=O)Nc2ccccc2F)n1	96%	102%	–
Cc1cccc(-c2nn(CC(=S)Nc3cccc(C#N)c3)cc2-c2ccnc(-c3ccccc3)c2)n1	15%	12%	IC50 [3]: 1150 nM; IC50 [4]: 2200 nM
Cc1cccc(-c2c(-c3ccnc4ccccc34)cnn2CC(=O)Nc2cccc(C#N)c2)n1	51%	17%	–
Cc1cccc(-c2nn3c(c2-c2ccnc4ccc(C(N)=O)cc24)CCC3)n1 [GALUNISERTIB]	4%	–	inhibition [5]: Active; viability at 50 µM [6]: 85.2%; Activity [7]: 8.5%; viability at 50 µM [8]: 87.7%; Activity [9]: 3.7%; Activity [10]: 2.8%; Activity [11]: 5.7%
CC(C)C[C@@H](C=O)NC(=O)[C@H](CC(C)C)NC(=O)[C@H](CC(C)C)NC(=O)OCc1ccccc1 (Cbz-Leu-Leu-Leu-aldehyde)	–	–	Activity [12]: Active
Cc1cccc(-c2c(-c3ccnc(-c4ccccc4)c3)cnn2CC(=O)Nc2cccc(F)c2)n1	81%	93%	–
Cc1cccc(-c2nn(CC(=O)Nc3ccccc3F)cc2-c2ccnc(-c3ccccc3)c2)n1	20%	20%	–
Cc1cccc(-c2c(-c3ccnc4ccccc34)cnn2CC(=O)Nc2ccccc2F)n1	50%	79%	–

The next lines start with results.

Activity [1]	Activity [2]	SMILES	other results
9%	6%	Cc1cccc(-c2nn(CC(=S)Nc3cccc(F)c3)cc2-c2ccnc(-c3ccccc3)c2)n1	IC50 [3]: 761 nM; IC50 [4]: 1560 nM
6%	0%	Cc1cccc(-c2nn(CC(=O)Nc3ccccc3F)cc2-c2ccnc3ccccc23)n1	–
6%	1%	Cc1cccc(-c2nn(CC(=O)Nc3cccc(C#N)c3)cc2-c2ccnc3ccccc23)n1	–
14%	3%	Cc1cccc(-c2nn(CC(=O)Nc3cccc(F)c3)cc2-c2ccnc(-c3ccccc3)c2)n1	–
4%	2%	Cc1cccc(-c2nn(CC(=S)Nc3ccccc3F)cc2-c2ccnc3ccccc23)n1	IC50 [3]: 68 nM; IC50 [4]: 53 nM
4%	0%	Cc1cccc(-c2nn(CC(=O)Nc3cccc(F)c3)cc2-c2ccnc3ccccc23)n1	–
31%	39%	Cc1cccc(-c2c(-c3ccnc4ccccc34)cnn2CC(=O)Nc2cccc(F)c2)n1	–
3%	2%	Cc1cccc(-c2nn(CC(=S)Nc3cccc(F)c3)cc2-c2ccnc3ccccc23)n1	IC50 [3]: 63 nM; IC50 [4]: 43 nM
3%	3%	Cc1cccc(-c2nn(CC(=S)Nc3ccccc3)cc2-c2ccnc3ccccc23)n1	IC50 [3]: 74 nM; IC50 [4]: 57 nM
10%	2%	Cc1cccc(-c2nn(CC(=O)Nc3ccccc3)cc2-c2ccnc3ccccc23)n1	–
